13 molecules from ChEMBL document CHEMBL2151014, “Facile water promoted synthesis of 1,2,3-triazolyl dihydropyrimidine-2-thione hybrids - highly potent antibacterial agents” (2012) can be followed below.

Converted amounts (≈) assume the structure as drawn. The source made the active and inactive calls. The calls are words filed in the database; no cut-off is given here.

One experiment concerns Streptococcus pneumoniae. Kind of experiment: Antibacterial activity against Streptococcus pneumoniae after 48 hrs by well diffusion assay. The format is functional. In outline: (§1)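 Clinical isolates identified biochemically; maintained on yeast extract–peptone–NaCl agar, pH 7.2, at 28 ± 2 °C. About 1 mL inoculum mixed into molten nutrient agar and poured. A central 5 mm well was cut and filled with 50 μL of compound in 10% DMSO, filter-sterilized, at various concentrations. 10% DMSO served as control. Inhibition zones were read after 48 h at room temperature.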
(In general: Agar diffusion results depend on both activity and mobility in agar.)

Another experiment has as its system Salmonella typhi. Kind of experiment: Antibacterial activity against Salmonella typhi after 48 hrs by well diffusion assay.
The test system of another experiment is Staphylococcus aureus. The experiment is described as follows: Antibacterial activity against Staphylococcus aureus after 48 hrs by well diffusion assay. Type of experiment: functional. The method, boiled down: as §1
The test system of another experiment is Pseudomonas aeruginosa. Kind of experiment: Antibacterial activity against Pseudomonas aeruginosa after 48 hrs by well diffusion assay. Type of experiment: functional. In outline: as §1
Setting [1] is: Salmonella enterica subsp. enterica serovar Typhi.

Broadly, the MIC99 is the lowest concentration that inhibits either 99% of growth or 99% of the strains tested, depending on the study. As for `Cc1c(C2=CC(c3ccc([N+](=O)[O-])cc3)NC(=S)N2)nnn1Cc1ccccc1` (configuration not stated), the MIC99 was found to be 20 µg/mL (≈ 49.2 µM) against Streptococcus pneumoniae, 80 µg/mL (≈ 197 µM) in the experiment on Salmonella typhi (Salmonella enterica), 20 µg/mL (≈ 49.2 µM) in the experiment on Staphylococcus aureus and 20 µg/mL (≈ 49.2 µM) in the experiment with Pseudomonas aeruginosa.
On to `Cc1c(C2=CC(c3ccc(F)cc3)NC(=S)N2)nnn1Cc1ccccc1` (configuration not stated), for which the MIC99 with Streptococcus pneumoniae was determined as 100 µg/mL (≈ 264 µM); with Staphylococcus aureus, 85 µg/mL (≈ 224 µM); with Pseudomonas aeruginosa it was 130 µg/mL (≈ 343 µM). In addition, the MIC99 entry in the experiment with Salmonella typhi (setting [1]) was “inactive”.
On to `Cc1c(C2=CC(c3cccc(Br)c3)NC(=S)N2)nnn1Cc1ccccc1` (configuration not stated), for which the MIC99 worked out at 35 µg/mL (≈ 79.5 µM) against Streptococcus pneumoniae, 90 µg/mL (≈ 204 µM) in the experiment with Salmonella typhi (Salmonella enterica), 22 µg/mL (≈ 50 µM) in the experiment on Staphylococcus aureus and 24 µg/mL (≈ 54.5 µM) against Pseudomonas aeruginosa.
Take `COc1ccc(C2C=C(c3nnn(Cc4ccccc4)c3C)NC(=S)N2)cc1` (configuration not stated): the MIC99 worked out at 40 µg/mL (≈ 102 µM) against Streptococcus pneumoniae and 10 µg/mL (≈ 25.5 µM) against Pseudomonas aeruginosa. Besides, the MIC99 result with Salmonella typhi (setting [1]) and with Staphylococcus aureus was “inactive” each time.
Consider `Cc1c(C2=CC(c3ccccc3)NC(=S)N2)nnn1Cc1ccccc1` (configuration not stated), for which the MIC99 stood at 19 µg/mL (≈ 52.6 µM) with Streptococcus pneumoniae, 18 µg/mL (≈ 49.8 µM) with Salmonella typhi (Salmonella enterica), 10 µg/mL (≈ 27.7 µM) with Staphylococcus aureus and 12 µg/mL (≈ 33.2 µM) against Pseudomonas aeruginosa.
Take `Cc1c(C2=CC(c3ccc(Br)cc3)NC(=S)N2)nnn1Cc1ccccc1` (configuration not stated): the MIC99 with Streptococcus pneumoniae came to 44 µg/mL (≈ 99.9 µM); in the experiment with Salmonella typhi (Salmonella enterica) it was 120 µg/mL (≈ 272 µM); against Staphylococcus aureus, 95 µg/mL (≈ 216 µM); with Pseudomonas aeruginosa it was 100 µg/mL (≈ 227 µM).
Consider `CN(C)[C@@H]1C(O)=C(C(N)=O)C(=O)[C@@]2(O)C(O)=C3C(=O)c4c(O)cccc4[C@@](C)(O)[C@H]3C[C@@H]12` [TETRACYCLINE], for which the MIC99 in the experiment with Streptococcus pneumoniae stood at 20 µg/mL (≈ 45 µM); against Salmonella typhi (Salmonella enterica), 15 µg/mL (≈ 33.8 µM); against Staphylococcus aureus, 10 µg/mL (≈ 22.5 µM); in the experiment with Pseudomonas aeruginosa it was 10 µg/mL (≈ 22.5 µM).
On to `Cc1ccccc1C1C=C(c2nnn(Cc3ccccc3)c2C)NC(=S)N1` (configuration not stated), for which the MIC99 with Streptococcus pneumoniae came out at 19 µg/mL (≈ 50.6 µM); against Salmonella typhi (Salmonella enterica) it was 25 µg/mL (≈ 66.6 µM); with Staphylococcus aureus, 37 µg/mL (≈ 98.5 µM); against Pseudomonas aeruginosa, 18 µg/mL (≈ 47.9 µM).
Consider `Cc1ccc(C2C=C(c3nnn(Cc4ccccc4)c3C)NC(=S)N2)cc1` (configuration not stated), for which the MIC99 in the experiment with Streptococcus pneumoniae was 16 µg/mL (≈ 42.6 µM); against Salmonella typhi (Salmonella enterica) it was 13 µg/mL (≈ 34.6 µM); in the experiment on Staphylococcus aureus, 8 µg/mL (≈ 21.3 µM); against Pseudomonas aeruginosa, 10 µg/mL (≈ 26.6 µM).
In the case of `Cc1c(C2=CC(c3ccc(Cl)cc3Cl)NC(=S)N2)nnn1Cc1ccccc1` (configuration not stated), the MIC99 was determined as 25 µg/mL (≈ 58.1 µM) in the experiment with Streptococcus pneumoniae and 43 µg/mL (≈ 99.9 µM) in the experiment on Staphylococcus aureus. The MIC99 entry in the experiment on Salmonella typhi (setting [1]) and in the experiment on Pseudomonas aeruginosa was “inactive” each time.
In the experiment with Streptococcus pneumoniae, `Cc1c(C2=CC(c3ccccc3Br)NC(=S)N2)nnn1Cc1ccccc1` (configuration not stated) displayed an MIC99 of 33 µg/mL (≈ 74.9 µM). The MIC99 result in the experiment on Salmonella typhi (setting [1]), in the experiment on Staphylococcus aureus and in the experiment with Pseudomonas aeruginosa was “inactive” throughout.
Consider `Cc1c(C2=CC(c3ccc(Cl)cc3)NC(=S)N2)nnn1Cc1ccccc1` (configuration not stated), for which the MIC99 worked out at 10 µg/mL (≈ 25.3 µM) with Streptococcus pneumoniae, 20 µg/mL (≈ 50.5 µM) in the experiment with Salmonella typhi (Salmonella enterica), 10 µg/mL (≈ 25.3 µM) with Staphylococcus aureus and 9 µg/mL (≈ 22.7 µM) against Pseudomonas aeruginosa.
With `COc1ccc(C2C=C(c3nnn(Cc4ccccc4)c3C)NC(=S)N2)c(OC)c1` (configuration not stated), the MIC99 worked out at 42 µg/mL (≈ 99.6 µM) against Streptococcus pneumoniae and 32 µg/mL (≈ 75.9 µM) with Salmonella typhi (Salmonella enterica). Moreover, the MIC99 entry with Staphylococcus aureus and in the experiment with Pseudomonas aeruginosa was “inactive” throughout.
